This note sets out measurements from ChEMBL document CHEMBL4130346, “New quinoline-arylamidine hybrids: Synthesis, DNA/RNA binding and antitumor activity” (Eur J Med Chem, 2017).

Where only a bound is given, the exact number is not on record here.

A short description of data set [1]: Chemical stability in aqueous solution after several weeks. It is filed as physicochemical. Particulars: buffer. The procedure, abridged:
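Aqueous compound solutions were monitored for several weeks by UV-Vis absorbance at 220-900 nm. Linearity with concentration was checked up to 3.5 × 10^-5 mol dm-3, and spectra were recorded at 25–90 °C with reproducibility checked on cooling to 25 °C.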

The test system of data set [2] is HeLa. The data set is described as follows: Growth inhibition of human HeLa cells after 72 hrs by MTT assay. Type of data set: functional. The method in brief: (§1)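 Adherent cells (2x10^4 cells/cm3) attached overnight, then were exposed to compound for 72 h. Medium was replaced with 5 mg/cm3 MTT, formazan was dissolved in DMSO and absorbance read at 595 nm. Percent growth was taken relative to untreated control minus background. GI50 came from a variable-slope log-inhibitor fit, as mean ± SD of three independent experiments in triplicate.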

Data set [3] can be described thus: Growth inhibition of MDCK1 cells after 72 hrs by MTT assay. The conditions noted are these: dog. The arrangement: species or system Canis lupus familiaris. The procedure, abridged:
as §1
For orientation: Tetrazolium dyes change colour on reduction, which living cells bring about.

A short description of data set [4]: Solubility of the compound in water. It is filed as physicochemical.
Data set [5] relates to K562. The experiment in a line: Growth inhibition of human K562 cells after 72 hrs by MTT assay. Type of data set: functional. Particulars: K562, 72 h. The method in brief:
(§2)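 Leukemia cells (1x10^5 cells/cm3) were exposed to compound for 72 h, then MTT (5 mg/cm3) was added for 4 h. Formazan was dissolved with 10% SDS in 0.01 mol dm-3 HCl and absorbance read at 595 nm. Percent growth was taken versus untreated control minus background. GI50 came from a variable-slope fit, as mean ± SD of three independent experiments in triplicate.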

In data set [6] the test system is Caco-2. The experiment in a line: Growth inhibition of human Caco2 cells after 72 hrs by MTT assay. It is filed as functional. Particulars: Caco-2, 72 h. The procedure, abridged:
as §1

For data set [7], the system named is Raji. The experiment in a line: Growth inhibition of human Raji cells after 72 hrs by MTT assay. Type of data set: functional. The method in brief:
as §2

Data set [8] is described as follows: Binding affinity to polyA-polyU (unknown origin) assessed as change in melting temperature at 0.1 compound to ds-polynucleotide ratio by spectrophotometric method. The procedure, abridged: (§3)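 Thermal melting of ct-DNA (sonicated, filtered) or polyA-polyU in Na cacodylate buffer, I = 0.05 mol dm-3, pH 7.0, at given r = [compound]/[polynucleotide]; polynucleotide as phosphate concentration. Tm from maximum of first derivative, checked by tangent method. ΔTm = Tm(complex) − Tm(free nucleic acid), average of at least two measurements, error ±0.5 °C.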

Data set [9] concerns Calf thymus DNA. The experiment in a line: Binding affinity to calf thymus DNA assessed as change in melting temperature at 0.5 compound to ds-polynucleotide ratio by spectrophotometric method. It is filed as nucleic-acid assay. Particulars: Bos taurus. The method in brief:
as §3

Data set [10] has as its system Calf thymus DNA. The data set is described as follows: Binding affinity to calf thymus DNA assessed as change in melting temperature at 0.1 compound to ds-polynucleotide ratio by spectrophotometric method. It is filed as nucleic-acid assay. Particulars: Bos taurus. The procedure, abridged: as §3
In data set [11] the test system is Calf thymus DNA. The data set is described as follows: Binding affinity to calf thymus DNA assessed as change in melting temperature at 0.3 compound to ds-polynucleotide ratio by spectrophotometric method. The conditions noted are these: Bos taurus. Type of data set: nucleic-acid assay. The method in brief: as §3
The nature of data set [12]: Binding affinity to polyA-polyU (unknown origin) assessed as change in melting temperature at 0.3 compound to ds-polynucleotide ratio by spectrophotometric method. The procedure, abridged:
as §3

A short description of data set [13]: Binding affinity to polyA-polyU (unknown origin) assessed as change in melting temperature at 0.5 compound to ds-polynucleotide ratio by spectrophotometric method. The method in brief:
as §3

Usually GI50 stands for the concentration giving 50% growth inhibition. A word on the solubility: it is how much of the substance goes into solution per volume. A higher solubility goes with much dissolved substance. Take `CC(C)NC(=N)c1ccc(OCCNc2ccnc3cc(Cl)ccc23)cc1.Cl.Cl.Cl`: the Stability entry in [1] is given as “Stable”. In addition, the GI50 in [2], in [5], in [6] and in data set [7] was greater than 100 µM throughout. In addition, the GI50 at 72 h in data set [3] is greater than 100 µM. For the same molecule, the concentration in solution in data set [4] (solubility) was 1000 µM.
For the molecule `CC(C)CNC(=N)c1ccc(OCCNc2ccnc3cc(Cl)ccc23)cc1.Cl.Cl.Cl`, the Stability entry in data set [1] is “Stable”. In addition, the GI50 in data set [2] is greater than 100 µM; in [5] it was 77.3 µM; in data set [6] it was 92.6 µM; in data set [7], 86.2 µM. The same molecule returned a 50% growth inhibitory concentration (GI50) at 72 h in [3] greater than 100 µM. Also, the concentration in solution in [4] (solubility) came to 1000 µM.
As for `Cl.Cl.N=C(NC1CCCC1)c1ccc(OCCNc2ccnc3cc(Cl)ccc23)cc1`, the Stability entry in [1] is given as “Stable”. The GI50 was greater than 100 µM in data set [2], 76.9 µM in [5], 84.5 µM in data set [6] and 96.9 µM in data set [7]. This molecule registered a GI50 at 72 h in data set [3] greater than 100 µM. The same molecule showed a solubility in data set [4] of 1000 µM.
What is called ΔTm is the change in melting temperature against a reference sample. Turning to `CC(C)NC(=N)c1ccc(Oc2ccnc3cc(Cl)ccc23)cc1.Cl.Cl.Cl`, the Stability result in data set [1] was “Stable”. The ΔTm is 0.36 °C in data set [8]; 2.28 °C in data set [9]; 2.01 °C in data set [10]; 2.28 °C in data set [11]; -0.36 °C in data set [12]. The 50% growth inhibitory concentration (GI50) in data set [2] came out at 56.6 µM; in data set [5], 82.9 µM; in [6] it was 47.7 µM; in data set [7] it was 51.8 µM. In [3], this molecule displayed a GI50 at 72 h of 57.7 µM. This molecule also displayed a solubility in data set [4] of 1000 µM.
Consider `Cl.Cl.Clc1ccc2c(NCCOc3ccc(C4=NCCN4)cc3)ccnc2c1`, for which the Stability entry in [1] is given as “Stable”. Moreover, the GI50 in [2] was determined as 60.8 µM; in data set [5] it was 51.9 µM; in [6], 50.7 µM; in data set [7], 51.5 µM. For the same molecule, halving of growth in data set [3] (GI50 at 72 h) required 78.4 µM. The same molecule yielded a solubility in data set [4] of 1000 µM.
Consider `Cl.Cl.Clc1ccc2c(NCCOc3ccc(C4=NCCCN4)cc3)ccnc2c1`, for which the Stability result in [1] is “Stable”. The GI50 in data set [2], in data set [5], in data set [6] and in data set [7] was greater than 100 µM each time. In data set [3], this molecule yielded a 50% growth inhibitory concentration (GI50) at 72 h greater than 100 µM. In addition, in data set [4], the solubility stood at 1000 µM.
As for `Cl.Cl.Clc1ccc2c(Oc3ccc(C4=NCCN4)cc3)ccnc2c1`, the Stability result in [1] is given as “Stable”. The thermal shift (ΔTm) came out at 1.18 °C in [8]; 2.73 °C in data set [9]; 2.65 °C in [10]; 1.49 °C in [13]; 2.67 °C in data set [11]; 2.18 °C in [12]. Further, the 50% growth inhibitory concentration (GI50) worked out at 57.7 µM in data set [2], 48.7 µM in data set [5], 64 µM in data set [6] and 40.8 µM in [7]. For the same molecule, it took 56.6 µM to inhibit growth in data set [3] by half (GI50 at 72 h). The molecule further registered a solubility in data set [4] of 1000 µM.
As to `Cl.Cl.Cl.N=C(N)c1ccc(OCCNc2ccnc3cc(Cl)ccc23)cc1`, in data set [1], the Stability result is given as “Stable”. Besides, the GI50 in data set [2] came to 74 µM; in [5], 49.5 µM; in [6] it was 68.6 µM; in data set [7], 58.9 µM. Further, the GI50 at 72 h in [3] amounted to 74.4 µM. In addition, the solubility in data set [4] was 1000 µM.
`Cl.Cl.Clc1ccc2c(Oc3ccc(C4=NCCCN4)cc3)ccnc2c1`: the Stability result in data set [1] is given as “Stable”. Moreover, the ΔTm in data set [8] turned out to be 1.62 °C; in data set [9], 1.96 °C; in data set [10], 2.08 °C; in data set [13] it was 1.32 °C; in data set [11], 1.86 °C; in data set [12], 1.22 °C. Besides, the GI50 was 57 µM in data set [2], 62 µM in [5], 53.3 µM in [6] and 50.8 µM in data set [7]. In data set [3], the concentration for 50% growth inhibition (GI50) at 72 h stood at 37.5 µM. In data set [4], the solubility turned out to be 1000 µM.
